In PMC4535690 (Angewandte Chemie (International ed. in English), 2015):
Where a SMILES comes first, the peptide text is derived from it. The star is where a group is joined. Acetyl(thymin-1-yl) = Cc1cn(CC(=O)*)c(=O)[nH]c1=O; Adenin9ylacetyl = Nc1ncnc2c1ncn2CC(=O)*

Assays:
HeLa cells = assay: Biocompatibility; assay type: cell-based; conditions: 3 days incubation, single nucleopeptide (Figures S11 and S12)
Summary of the method: (§1)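 Nucleopeptides were tested singly and as two-component heterodimer mixtures. HeLa cells (24 h doubling time) were incubated for 3 days, and PC12 cells (92 h doubling time) for 7 days. Viability was then assessed as a measure of biocompatibility.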

PC12 cells = assay: Biocompatibility; assay type: cell-based; conditions: 7 days incubation (Figures S10, S11 and S12)
Summary of the method: as §1

proteinase K = proteinase K (Parengyodontium album, UniProt P06873); assay: Proteolytic stability on incubation with proteinase K; assay type: in vitro ADME; conditions: single component, 0.2 mg/mL in HEPES buffer pH 7.4; proteinase K 3.2 U/mL; 24 h at 37 °C (Figure 3A; KTTPV Figure S9)
Chain of proteinase K (P06873 106-384, species assumed): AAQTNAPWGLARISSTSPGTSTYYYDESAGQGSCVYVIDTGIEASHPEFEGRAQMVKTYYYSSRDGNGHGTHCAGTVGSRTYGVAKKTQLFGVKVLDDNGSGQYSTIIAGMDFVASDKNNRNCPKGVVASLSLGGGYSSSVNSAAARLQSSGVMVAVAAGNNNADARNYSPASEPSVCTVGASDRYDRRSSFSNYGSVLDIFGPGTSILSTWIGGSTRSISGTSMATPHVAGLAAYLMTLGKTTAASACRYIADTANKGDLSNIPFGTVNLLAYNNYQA

| Compound | Toxicity to HeLa cells (HeLa cells) | Toxicity / inhibition of proliferation of PC12 cells (PC12 cells) | Compound remained after incubating with proteinase K (proteinase K) |
| --- | --- | --- | --- |
| Cc1cn(CC(=O)N[C@@H](CCCCN)C(=O)N[C@H](C(=O)N[C@H](C(=O)N2CCC[C@H]2C(=O)N[C@H](C(=O)O)C(C)C)[C@@H](C)O)[C@@H](C)O)c(=O)[nH]c1=O [compound 1] ({Acetyl(thymin-1-yl)}-KTTPV-OH; N-terminus and C-terminus assumed) | no toxicity | no toxicity | – |
| CC(C)[C@H](NC(=O)[C@@H]1CCCN1C(=O)[C@@H](NC(=O)[C@@H](NC(=O)[C@H](CCCCN)NC(=O)Cn1cnc2c(N)ncnc21)[C@@H](C)O)[C@@H](C)O)C(=O)O [compound 2] (Adenin9ylacetyl-KTTPV-OH; N-terminus and C-terminus assumed) | no toxicity | no toxicity | – |
| LGFNI [compound 3] | no toxicity | no toxicity | hydrolyzes completely |
